Several values for one entry are separate records, joined by “and”; a condition that tells them apart may be missing. Identical values can stand only once.
Tested on: Fibroblast
Test: Multiplex assay against human fibroblast
Type: toxicity, cell-based
Conditions: number of replicates 2
Outline: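 Imaging took place on a CQ1 microscope at 37°C and 5% CO2 once compound had been added to live cells stained at seeding with Hoechst33342, BioTracker Green Microtubule Cytoskeleton Dye, MitoTracker Red and Annexin V Alexa Fluor 680. CellPathfinder machine-learning gating classed cells as Hoechst high-intensity objects or normal cells, classed normal cells as having healthy, pyknosed or fragmented nuclei, and classed pyknosed cells as mitotic or apoptotic. Tubulin, mitochondrial-mass and membrane-permeability phenotypes are per cents of the healthy-nucleus cells.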

[1] = 12 h, 1 µM, compound concentration 1 uM
[2] = 12 h, 10 µM, compound concentration 10 uM
[3] = 24 h, 1 µM, compound concentration 1 uM
[4] = 24 h, 10 µM, compound concentration 10 uM
[5] = 48 h, 1 µM, compound concentration 1 uM
[6] = 48 h, 10 µM, compound concentration 10 uM

**Q.** With `COc1cc(OC)cc(C(=O)NNC(=O)Nc2cccc3ccccc23)c1` as the compound, how does the “Population Apoptotic (%)” value [1] read?
**A.** 32% and 47%

**Q.** And the “Population Fragmented Nuclei (%)” value [1]?
**A.** 6% and 18%

**Q.** What about the “Population Healthy Nuclei (%)” value [1] of the same compound?
**A.** 77% and 72%

**Q.** And the “Population Hoechst High Intensity Objects (%)” value [1]?
**A.** 0%

**Q.** What about the “Population Membrane Permeable-Phenotype (%)” value [1] of the same compound?
**A.** 3%

**Q.** What about the “Population Mitochondria Different-Phenotype (%)” value [1] of the same compound?
**A.** 0% and 1%

**Q.** What about the “Population Mitotic Cells (%)” value [1] of the same compound?
**A.** 67% and 52%

**Q.** And the “Population Normal (%)” value [1]?
**A.** 100%

**Q.** What about the “Population Pyknosed Nuclei (%)” value [1] of the same compound?
**A.** 15% and 8%

**Q.** What about the “Population Tubulin-Different-Phenotype (%)” value [1] of the same compound?
**A.** 10% and 5%

**Q.** What about the “Total Cell Count” value [1] of the same compound?
**A.** 196 and 216

**Q.** What about the “Population Apoptotic (%)” value [2] of the same compound?
**A.** 34% and 37%

**Q.** What about the “Population Fragmented Nuclei (%)” value [2] of the same compound?
**A.** 9% and 7%

**Q.** And the “Population Healthy Nuclei (%)” value [2]?
**A.** 70% and 85%

**Q.** And the “Population Hoechst High Intensity Objects (%)” value [2]?
**A.** 0%

**Q.** What about the “Population Membrane Permeable-Phenotype (%)” value [2] of the same compound?
**A.** 3% and 2%

**Q.** What about the “Population Mitochondria Different-Phenotype (%)” value [2] of the same compound?
**A.** 1% and 0%

**Q.** What about the “Population Mitotic Cells (%)” value [2] of the same compound?
**A.** 65% and 62%

**Q.** What about the “Population Normal (%)” value [2] of the same compound?
**A.** 100%

**Q.** What about the “Population Pyknosed Nuclei (%)” value [2] of the same compound?
**A.** 20% and 7%

**Q.** What about the “Population Tubulin-Different-Phenotype (%)” value [2] of the same compound?
**A.** 12% and 6%

**Q.** And the “Total Cell Count” value [2]?
**A.** 159 and 228

**Q.** And the “Population Apoptotic (%)” value [3]?
**A.** 41% and 50%

**Q.** And the “Population Healthy Nuclei (%)” value [3]?
**A.** 87% and 76%

**Q.** And the “Population Hoechst High Intensity Objects (%)” value [3]?
**A.** 0%

**Q.** And the “Population Membrane Permeable-Phenotype (%)” value [3]?
**A.** 3% and 1%

**Q.** And the “Population Mitochondria Different-Phenotype (%)” value [3]?
**A.** 2% and 0%

**Q.** And the “Population Mitotic Cells (%)” value [3]?
**A.** 58% and 50%

**Q.** What about the “Population Normal (%)” value [3] of the same compound?
**A.** 100%

**Q.** And the “Population Pyknosed Nuclei (%)” value [3]?
**A.** 8% and 6%

**Q.** What about the “Population Tubulin-Different-Phenotype (%)” value [3] of the same compound?
**A.** 11% and 3%

**Q.** What about the “Total Cell Count” value [3] of the same compound?
**A.** 199 and 203

**Q.** And the “Population Apoptotic (%)” value [4]?
**A.** 38% and 25%

**Q.** What about the “Population Fragmented Nuclei (%)” value [4] of the same compound?
**A.** 10%

**Q.** And the “Population Healthy Nuclei (%)” value [4]?
**A.** 77% and 85%

**Q.** What about the “Population Hoechst High Intensity Objects (%)” value [4] of the same compound?
**A.** 0%

**Q.** And the “Population Membrane Permeable-Phenotype (%)” value [4]?
**A.** 3% and 0%

**Q.** And the “Population Mitochondria Different-Phenotype (%)” value [4]?
**A.** 2% and 0%

**Q.** What about the “Population Mitotic Cells (%)” value [4] of the same compound?
**A.** 61% and 75%

**Q.** What about the “Population Normal (%)” value [4] of the same compound?
**A.** 100% and 99%

**Q.** And the “Population Pyknosed Nuclei (%)” value [4]?
**A.** 11% and 3%

**Q.** What about the “Total Cell Count” value [4] of the same compound?
**A.** 155 and 236

**Q.** And the “Population Apoptotic (%)” value [5]?
**A.** 62% and 56%

**Q.** And the “Population Fragmented Nuclei (%)” value [5]?
**A.** 7% and 15%

**Q.** And the “Population Healthy Nuclei (%)” value [5]?
**A.** 88% and 78%

**Q.** And the “Population Hoechst High Intensity Objects (%)” value [5]?
**A.** 0%

**Q.** And the “Population Membrane Permeable-Phenotype (%)” value [5]?
**A.** 1% and 2%

**Q.** And the “Population Mitochondria Different-Phenotype (%)” value [5]?
**A.** 0%

**Q.** What about the “Population Mitotic Cells (%)” value [5] of the same compound?
**A.** 37% and 43%

**Q.** What about the “Population Normal (%)” value [5] of the same compound?
**A.** 100%

**Q.** And the “Population Pyknosed Nuclei (%)” value [5]?
**A.** 3% and 6%

**Q.** And the “Population Tubulin-Different-Phenotype (%)” value [5]?
**A.** 5% and 1%

**Q.** And the “Total Cell Count” value [5]?
**A.** 213 and 238

**Q.** And the “Population Apoptotic (%)” value [6]?
**A.** 66% and 70%

**Q.** What about the “Population Fragmented Nuclei (%)” value [6] of the same compound?
**A.** 12% and 9%

**Q.** What about the “Population Healthy Nuclei (%)” value [6] of the same compound?
**A.** 82% and 86%

**Q.** What about the “Population Hoechst High Intensity Objects (%)” value [6] of the same compound?
**A.** 0%

**Q.** What about the “Population Membrane Permeable-Phenotype (%)” value [6] of the same compound?
**A.** 5% and 0%

**Q.** And the “Population Mitochondria Different-Phenotype (%)” value [6]?
**A.** 0%

**Q.** What about the “Population Mitotic Cells (%)” value [6] of the same compound?
**A.** 33% and 30%

**Q.** And the “Population Normal (%)” value [6]?
**A.** 99%

**Q.** What about the “Population Pyknosed Nuclei (%)” value [6] of the same compound?
**A.** 5% and 4%

**Q.** What about the “Population Tubulin-Different-Phenotype (%)” value [6] of the same compound?
**A.** 8% and 1%

**Q.** And the “Total Cell Count” value [6]?
**A.** 165 and 243

**Q.** What does the source list for `Cn1cc(-n2cnc3c(NCc4nc5cc(Cl)c(Cl)cc5[nH]4)nc(N4CCOCC4)nc32)cn1`?
**A.** Population Apoptotic (%) [1]: 39% and 65%; Population Healthy Nuclei (%) [1]: 79% and 57%; Population Hoechst High Intensity Objects (%) [1]: 0% and 3%; Population Membrane Permeable-Phenotype (%) [1]: 7%; Population Mitochondria Different-Phenotype (%) [1]: 2% and 3%; Population Mitotic Cells (%) [1]: 60% and 34%; Population Normal (%) [1]: 100% and 96%; Population Pyknosed Nuclei (%) [1]: 15% and 19%; Population Tubulin-Different-Phenotype (%) [1]: 29% and 27%; Total Cell Count [1]: 211 and 225; Population Apoptotic (%) [2]: 55% and 51%; Population Fragmented Nuclei (%) [2]: 10% and 19%; Population Healthy Nuclei (%) [2]: 59% and 60%; Population Hoechst High Intensity Objects (%) [2]: 0%; Population Membrane Permeable-Phenotype (%) [2]: 25% and 27%; Population Mitochondria Different-Phenotype (%) [2]: 3% and 5%; Population Mitotic Cells (%) [2]: 44% and 48%; Population Normal (%) [2]: 100%; Population Pyknosed Nuclei (%) [2]: 30% and 20%; Population Tubulin-Different-Phenotype (%) [2]: 74% and 81%; Total Cell Count [2]: 147 and 142; Population Apoptotic (%) [3]: 89% and 85%; Population Fragmented Nuclei (%) [3]: 27% and 14%; Population Healthy Nuclei (%) [3]: 32% and 46%; Population Hoechst High Intensity Objects (%) [3]: 6% and 1%; Population Membrane Permeable-Phenotype (%) [3]: 12%; Population Mitochondria Different-Phenotype (%) [3]: 2% and 1%; Population Mitotic Cells (%) [3]: 10% and 14%; Population Normal (%) [3]: 93% and 98%; Population Pyknosed Nuclei (%) [3]: 40% and 38%; Population Tubulin-Different-Phenotype (%) [3]: 28% and 53%; Total Cell Count [3]: 229 and 205; Population Apoptotic (%) [4]: 63% and 65%; Population Fragmented Nuclei (%) [4]: 10% and 19%; Population Healthy Nuclei (%) [4]: 62% and 59%; Population Hoechst High Intensity Objects (%) [4]: 0%; Population Membrane Permeable-Phenotype (%) [4]: 14%; Population Mitochondria Different-Phenotype (%) [4]: 6% and 13%; Population Mitotic Cells (%) [4]: 36% and 34%; Population Normal (%) [4]: 99%; Population Pyknosed Nuclei (%) [4]: 27% and 21%; Population Tubulin-Different-Phenotype (%) [4]: 79% and 85%; Total Cell Count [4]: 149 and 148; Population Apoptotic (%) [5]: 93% and 94%; Population Fragmented Nuclei (%) [5]: 27% and 13%; Population Healthy Nuclei (%) [5]: 12% and 16%; Population Hoechst High Intensity Objects (%) [5]: 5% and 0%; Population Membrane Permeable-Phenotype (%) [5]: 12% and 29%; Population Mitochondria Different-Phenotype (%) [5]: 4% and 3%; Population Mitotic Cells (%) [5]: 6% and 5%; Population Normal (%) [5]: 94% and 99%; Population Pyknosed Nuclei (%) [5]: 60% and 69%; Population Tubulin-Different-Phenotype (%) [5]: 36% and 61%; Total Cell Count [5]: 218 and 190; Population Apoptotic (%) [6]: 81% and 87%; Population Fragmented Nuclei (%) [6]: 15% and 19%; Population Healthy Nuclei (%) [6]: 35% and 38%; Population Hoechst High Intensity Objects (%) [6]: 1% and 0%; Population Membrane Permeable-Phenotype (%) [6]: 20% and 11%; Population Mitochondria Different-Phenotype (%) [6]: 22% and 19%; Population Mitotic Cells (%) [6]: 18% and 12%; Population Normal (%) [6]: 98% and 100%; Population Pyknosed Nuclei (%) [6]: 49% and 41%; Population Tubulin-Different-Phenotype (%) [6]: 74% and 78%; Total Cell Count [6]: 154 and 134

Reference: ChEMBL document CHEMBL5303300, “EUbOPEN Chemogenomics Library - Multiplex” (2023)
